Only some compounds are listed: those with a hit (about 4.8% of all), similar ones and a draw of the others.
SF-1 act = activators of human nuclear receptor SF-1. Q13285. CHO-K1 Gal4-SF-1 LBD luciferase reporter; % increase over DMSO SF-1-specific signal. activation, % at 10 µM. 1.9% of 65,000 active;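 active = activation above the mean activation of all tested compounds plus 3 SD, cut at about 50% in these data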
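Material: Transient Gal4-SF-1 LBD reporter, CHO-K1 | Input: 4,000 cells/well | Dosing: One dose, 10 µM compound, 1% DMSO | Incubation: 20 h compound treatment, 37 °C | Detection: SteadyLite luciferase luminescence | Evaluation: Percent activation relative to DMSO median and mock-transfected background | Benchmarks: DMSO-treated SF-1-transfected cells as negative, DMSO-treated mock-transfected cells lacking SF-1 as background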
RORa activator = activators of human nuclear receptor RORA. activation, % at 10 µM. 1.5% of 65,000 active. P35398. CHO-K1 Gal4-RORA LBD luciferase reporter, luminescence; percent increase over mock-subtracted basal signal. AID 560;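 active = activation above the mean of all tested compounds plus 3 SD, cut at about 49% in these data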;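 note: 0% = DMSO-treated RORA cells and 100% = added signal equal to DMSO minus mock-transfected cells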
ERa SRC1 inh = ER-alpha (human) coactivator binding inhibition | TR-FRET ER-alpha LBD / SRC-1 peptide, estradiol-bound | AID 629 | inhibition, % at 25.6 µM | 1.7% of 86,000 active; in the data active = inhibition above about 50%;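 note: 0% = receptor plus peptide control and 100% = peptide only without receptor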
PTK2B oligo ant = blocks oligomerization of human Pyk2 in cells; Q14289; Q293 cells, Pyk2 FERM NanoBiT luminescence; stronger effect = lower value; AID 1347419; 0.83% of 99,000 active; z-score (the deposit names both 25 µM and 10 µM);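 active = Z-score of -3 or lower, scaled per plate to the spread of control and sample wells; inactive = z-score above -3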;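 note: negative z-score means lost luminescence so less FERM oligomerization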
ERa SRC1 pot = ER-alpha (human) coactivator binding potentiation | P03372 | TR-FRET ERalpha-LBD/SRC-Cy5 coactivator binding, 2 h; 100 = basal binding, no effect | coactivator binding (% of control), % at 25.6 µM | 1.3% of 86,000 active; in the data active = activity above about 200%;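 note: binding measured in presence of low estradiol as agonist stimulus; 0% = peptide alone without receptor and 100% = receptor with peptide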
ERb coact inh = blocks coactivator binding to human estrogen receptor beta; 1.3% of 86,000 active; inhibition, % at 25.6 µM; TR-FRET ER-beta LBD / SRC1-Cy5 peptide binding; receptor agonist-loaded with 1 µM estradiol; Q92731;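 active = compounds whose percent inhibition of the receptor-coactivator binding signal exceeds about 50% in the single-dose screen, limit read from the data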;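 note: 0% = receptor plus peptide wells without compound and 100% = peptide-only wells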
Target sequence (Q92731 whole entry, looked up, the tested form may be a part): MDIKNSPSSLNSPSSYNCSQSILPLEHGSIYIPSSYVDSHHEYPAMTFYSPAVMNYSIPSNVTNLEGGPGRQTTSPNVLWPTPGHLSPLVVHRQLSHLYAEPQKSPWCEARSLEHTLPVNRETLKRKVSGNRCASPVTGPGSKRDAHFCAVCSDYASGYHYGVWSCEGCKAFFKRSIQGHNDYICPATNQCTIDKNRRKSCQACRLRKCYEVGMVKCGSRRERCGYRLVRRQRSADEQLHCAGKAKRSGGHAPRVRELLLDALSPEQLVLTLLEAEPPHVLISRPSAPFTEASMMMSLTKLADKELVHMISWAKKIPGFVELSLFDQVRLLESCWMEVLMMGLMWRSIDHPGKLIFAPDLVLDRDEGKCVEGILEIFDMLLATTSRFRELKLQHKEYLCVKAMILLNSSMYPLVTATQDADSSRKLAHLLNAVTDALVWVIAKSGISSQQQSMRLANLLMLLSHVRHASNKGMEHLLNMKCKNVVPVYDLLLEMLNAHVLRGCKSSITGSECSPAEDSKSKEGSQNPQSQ
The depositor's hits bear a star; x = no result given; [ ] = dose if it differs, or a comment.

SMILES | SF-1 act | RORa activator | ERa SRC1 inh | PTK2B oligo ant | ERa SRC1 pot | ERb coact inh
CNc1nc(C)c(C(=O)OCc2ccccc2)s1 | 9.0 | 35.2 | -1.9 | -1.44 | 112.6 | -2.3
Clc1ccc(-c2nnc3sc(Cc4cccs4)nn23)c(Cl)c1 | -10.7 | -0.6 | 26.2 | -1.04 | 89.8 | 6.6
CC(C)C(=O)NC(c1ccco1)c1c(O)ccc2ccccc12 (configuration not stated) | x | x | x | -1.68 | x | x
O=c1oc2c(CN3CCCCC3)c(O)ccc2cc1-c1nc2ccccc2[nH]1 | 26.9 | 15.5 | 4.7 | 0.32 | 130.4 | 5.0
O=C(Nc1ccc(Cl)cc1)C1=Cc2ccccc2OC1 | x | x | -2.1 | 0.42 | 98.5 | 1.3
Cn1ccnc1SCC(=O)Nc1ccc(Oc2ccccc2)cc1 | 33.4 | 60.2* | -5.6 | 0.42 | 105.8 | -3.8
O=C(CCCSc1nc(-c2ccco2)cc(C(F)(F)F)n1)Nc1ccc2c(c1)OCO2 | 9.8 | 6.0 | -8.5 | 0.47 | 97.9 | -11.1
O=C(Nc1cccc(-c2cnc3ccccc3n2)c1)c1cccc(NC(=O)c2ccco2)c1 | x | x | 59.2* | -4.4* | 243.8*[fluorescence artefact?] | 35.4
CCC1=NNc2cccc3c(OC)ccc1c23 | x | x | 99.1*[fluorescence artefact?] | x | -2.3 | 100.5*[fluorescence artefact?]
O=C1C(Nc2ccccc2)=C/C(=N/S(=O)(=O)c2cccs2)c2ccccc21 | x | x | x | -3.75* | x | x
COc1ccc(CONS(=O)(=O)c2ccc(NC(C)=O)cc2)cc1Cl | x | x | x | -1.24 | x | x
CSc1cccc(NC(=O)C2CCN(C(=O)c3ccccc3C)CC2)c1 | x | x | x | 0.17 | x | x
COc1c(C)cccc1C(=O)NC(=S)Nc1ccc2c(c1)Cc1ccccc1-2 | x | x | -0.5 | -0.31 | 245.0*[fluorescence artefact?] | 5.8
Cc1nn(-c2ccccc2)c(C)c1C(=O)OCC(=O)NC12CC3CC(CC(C3)C1)C2 | x | x | -5.0 | -3.13* | 88.4 | -7.5
CCOc1ccc(-c2nnn(CC(=O)c3ccc4c(c3)OCCO4)n2)cc1 | -12.7 | 13.3 | -11.0 | -0.03 | 213.2* | -21.4
O=C1c2ccccc2CC1(Cc1ccccc1)Cc1ccccc1 | x | x | 1.5 | -0.34 | 278.9* | -6.2
CC1CCN(S(=O)(=O)c2ccc(S(=O)(=O)NCC(=O)C(C)(C)C)cc2)CC1 | -15.6 | -8.1 | x | 0.76 | x | x
N#Cc1nc(-c2ccc(Cl)cc2)oc1NCCc1ccccn1 | 13.4 | 19.1 | -21.8 | -0.1 | 103.5 | 0.3
C=CCSC1=N/C(=C\C=C\c2ccco2)C(=O)S1 | -16.4 | 15.7 | 78.3* | -0.35 | 62.8 | 63.8*
C/C(=N\Nc1cc(Cl)nc(C)n1)c1ccc(C)cc1 | x | x | x | 1.07 | x | x
CCn1c(COc2ccc3c(c2)OCO3)nnc1SCC(=O)c1ccc(Cl)cc1 | x | x | 30.1 | 0.8 | 121.0 | 36.0
COc1ccc(-n2cnnc2SCC(=O)c2cc(C)n(Cc3cccs3)c2C)cc1 | -6.1 | -10.6 | 20.7 | 1.38 | 248.1*[fluorescence artefact?] | 25.3
Cn1c(=O)c2c(nc(NCc3ccco3)n2C/C=C/c2ccccc2)n(C)c1=O | -53.1 | -44.9 | 28.7 | -3.04* | 60.2 | 43.2
Cc1cc(NC(c2cccnc2)c2ccc3cccnc3c2O)no1 (configuration not stated) | -37.1 | -23.1 | 4.7 | -1.58 | 122.4 | 6.9
CS(=O)(=O)N(CC(=O)NC1CCCC1)Cc1ccc(Cl)cc1 | x | x | -4.9 | 0.57 | 108.3 | -12.3
SMILES | SF-1 act | RORa activator | ERa SRC1 inh | PTK2B oligo ant | ERa SRC1 pot | ERb coact inh
O=C1NC(c2ccc(Br)cc2)Nc2sc3c(c21)CCC3 (configuration not stated) | x | x | 50.6* | -0.46 | 26.0 | 63.7*
CC(Oc1ccc(-c2ccccc2)c(F)c1)c1ccn(S(=O)(=O)c2ccc(Cl)cc2)n1 (configuration not stated) | x | x | x | -0.22 | x | x
COC(=O)c1sccc1NC(=S)N1CC(C)CC(C)C1 (configuration not stated) | x | x | 1.2 | 1.48 | 103.0 | 1.5
Cc1cc2nn(-c3ccccc3)nc2cc1NC(=O)c1cccs1 | 37.8 | 94.9* | -8.1 | -1.95 | 102.4 | -9.8
Cc1cc(NC(=O)CSc2nc3ccc(Cl)cc3[nH]2)no1 | x | x | 1.8 | -1.14 | 101.9 | -1.0
CN1CCCC(OC(=O)c2ccc3c(c2)OCCO3)C1 (configuration not stated) | 0.4 | -5.5 | 0.0 | -0.39 | 127.2 | 60.3*
COc1ccc(-c2nn3c(-c4ccccc4)nnc3s2)cc1 | -11.7 | -9.4 | -2.1 | -1.61 | 202.8*[fluorescence artefact?] | -6.3
N#C/C(=C/c1ccc(Sc2nc3ccccc3[nH]2)o1)c1cccc(F)c1 | x | x | 6.1 | -3.18* | 90.4 | 3.6
O=C(NCCC1=CCCCC1)C1CCCN(c2nc3ccccc3o2)C1 (configuration not stated) | 2.4 | -5.4 | -8.8 | 2.1 | 108.4 | 1.8
N#C/C(=C\Nc1ccccc1O)c1nc2ccccc2o1 | x | x | x | -3.35* | x | x
O=c1oc2c3c4c(cc2cc1-c1nc2ccccc2[nH]1)CCCN4CCC3 | 44.3 | 52.1* | 94.5*[fluorescence artefact?] | x | 9.8 | 58.3*[fluorescence artefact?]
CCCCN1CCc2c([nH]c3c(C)cccc23)C1=O | 37.3 | 28.4 | -8.8 | 0.54 | 587.2*[fluorescence artefact?] | -9.8
COc1ccc(-n2c3nc4ccccc4nc3c3c(=N)oc(C)nc32)cc1 | x | x | x | -0.96 | x | x
O=C(CCCn1c(=S)[nH]c2cc3c(cc2c1=O)OCO3)N1CCc2ccccc2C1 | 10.3 | 2.7 | 20.3 | -0.85 | 124.5 | 50.7*
O=C1CC(N2CCN(C3CCc4ccccc4C3)CC2)C(=O)N1c1ccccc1 (configuration not stated) | -6.2 | 2.9 | 6.0 | 1.48 | 90.8 | -1.6
Cc1ccc(NCc2nnc(SCC(=O)Nc3cccc(O)c3)n2CC2CCCO2)c(C)c1 (configuration not stated) | -3.4 | -19.5 | -1.9 | -0.89 | 109.0 | -3.0
CC(=O)Nc1cc(C(=O)OCC(=O)c2ccc(Cl)cc2Cl)ccc1C | x | x | x | 0.58 | x | x
O=[N+]([O-])c1ccc(N2CCN(S(=O)(=O)c3ccc(Cl)cc3)CC2)cc1NCc1cccnc1 | x | x | x | -2.75 | x | x
O=C(c1ccccc1)c1cn[nH]c1-c1ccccc1O | x | x | -4.7 | 0.49 | 98.0 | -1.2
Cn1c(=O)c2c(nc(NCc3ccco3)n2C)n(C)c1=O | 3.0 | -11.3 | 10.4 | 0.53 | 80.7 | 15.5
CCOC(=O)N1CCN(S(=O)(=O)Cc2ccccc2)CC1 | 1.6 | -12.0 | 3.0 | -0.3 | 108.4 | 2.9
CC1CN(c2ccccc2)C(=O)CS1 (configuration not stated) | 29.6 | 5.6 | 17.8 | 0.7 | 123.5 | 2.6
O=C(Nc1ccncc1)C1c2ccccc2Oc2ccccc21 | 4.4 | -14.9 | 97.9*[fluorescence artefact?] | -1.27 | 102.0 | 8.6
CCCNC(=O)c1noc2c1CCc1ccccc1-2 | 34.2 | 25.4 | x | x | x | x
CC(=O)OC1=C(C#N)Cn2ccc3cccc1c32 | 3.0 | 4.0 | 61.0*[fluorescence artefact?] | x | 63.1 | 46.3
CN1CCc2c(sc3c2C(=O)NC(/C=C/c2ccco2)N3)C1 (configuration not stated) | 0.6 | -34.4 | 27.6 | 0.78 | 42.6 | 54.1*[fluorescence artefact?]
COc1ccc(CC(=O)OCC(=O)Nc2ncc(Cl)cc2Cl)cc1 | 12.1 | -12.4 | 51.7*[fluorescence artefact?] | 0.49 | 53.1 | 42.9
Cc1ccc2nc(NC(=O)c3ccc(Cl)s3)sc2c1 | 53.8* | 85.8* | 48.7 | x | 194.4 | 46.5

Screens from PubChem BioAssay.
